Data reported in ChEMBL document CHEMBL4311941, “Development of Multifunctional Histone Deacetylase 6 Degraders with Potent Antimyeloma Activity” (J Med Chem, 2019).
Activity calls are given as the source filed them. The calls are words filed in the database; no cut-off is given here.

Assays:
MM1.S [1] = test: Antiproliferative activity against human MM1S cells assessed as reduction in cell viability measured after 72 hrs by resazurin dye based assay relative to control; format: functional
Procedure, shortened: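 MM1S cells seeded at 1 × 10^4 per well, left overnight, then given compound or DMSO vehicle (added as 5× dosing medium) for 72 h at 37 °C, 5% CO2. Resazurin added (10× solution, 1 mg/mL), then incubated overnight at 37 °C. OD read at 570 and 600 nm. Viability is relative to vehicle, n = 3. Curves fitted as [inhibitor] vs response (three parameters); test range 0.3 nM–3 μM.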

[2] = target: T1, Cereblon/Ikaros (Homo sapiens) (UniProt Q96SW2+Q13422); test: Protac activity at CRBN/IKZF1 in human MM1S cells assessed as IKZF1 degradation measured after 6 hrs by Western blot analysis; format: cell-based
[3] = target: T2, Protein cereblon/Protein deacetylase HDAC6 (Homo sapiens, UniProt Q9UBN7+Q96SW2); test: Protac activity at CRBN/HDAC6 in human MM1S cells assessed as induction of alpha tubulin acetylation at 100 nM measured after 6 hrs in presence of proteasome inhibitor MG132 by Western blot analysis; format: cell-based
[4] = target: T2, Protein cereblon/Protein deacetylase HDAC6; test: Protac activity at CRBN/HDAC6 in human A431 cells assessed as HDAC6 degradation up to 10 uM incubated for 6 hrs by Western blot analysis; format: cell-based
[5] = target: Protein cereblon/Histone deacetylase 4 (Homo sapiens) (UniProt P56524+Q96SW2); test: Protac activity at CRBN/HDAC4 in human MM1S cells assessed as HDAC4 degradation at 100 nM measured after 6 hrs in presence of proteasome inhibitor bortezomib by Western blot analysis; format: cell-based
[6] = target: T3, Protein cereblon/Histone deacetylase 1 (Homo sapiens) (UniProt Q13547+Q96SW2); test: Protac activity at CRBN/HDAC1 in human MM1S cells assessed as HDAC1 degradation at 100 nM measured after 6 hrs in presence of proteasome inhibitor MG132 by Western blot analysis; format: cell-based
[7] = target: T2, Protein cereblon/Protein deacetylase HDAC6; test: Protac activity at CRBN/HDAC6 in human MM1S cells assessed as induction of alpha tubulin acetylation measured after 6 hrs by Western blot analysis; format: cell-based
[8] = target: T2, Protein cereblon/Protein deacetylase HDAC6; test: Protac activity at CRBN/HDAC6 in human MM1S cells assessed as HDAC6 degradation at 100 nM measured after 1 to 4 hrs by Western blot analysis; format: cell-based
[9] = target: T2, Protein cereblon/Protein deacetylase HDAC6; test: Protac activity at CRBN/HDAC6 in human MM1S cells assessed as HDAC6 degradation at 3 to 30 nM measured after 6 hrs by Western blot analysis; format: cell-based
[10] = target: T2, Protein cereblon/Protein deacetylase HDAC6; test: Protac activity at CRBN/HDAC6 in human MM1S cells assessed as HDAC6 degradation at 100 nM measured after 6 hrs in presence of E3 ligase ligand pomalidomide by Western blot analysis; format: cell-based
[11] = target: T2, Protein cereblon/Protein deacetylase HDAC6; test: Protac activity at CRBN/HDAC6 in human MM1S cells assessed as HDAC6 degradation at 100 nM measured after 6 hrs in presence of proteasome inhibitor MG132 by Western blot analysis; format: cell-based
Histone deacetylase 5 = Histone deacetylase 5 (Homo sapiens, UniProt Q9UQL6); test: Inhibition of human N-terminal tagged human HDAC5 expressed in HEK293T/17 using Boc-[TFA-Lys]-AMC as substrate preincubated for 10 mins followed by substrate addition and measured after 60 mins by fluorescence assay
[12] = target: T3, Protein cereblon/Histone deacetylase 1 (Homo sapiens); test: Protac activity at CRBN/HDAC1 in human MM1S cells assessed as HDAC1 degradation measured after 6 hrs by Western blot analysis; format: cell-based
[13] = target: T1, Cereblon/Ikaros (Homo sapiens); test: Protac activity at CRBN/IKZF1 in human MM1S cells assessed as IKZF1 degradation at 100 nM measured after 4 hrs by Western blot analysis; format: cell-based
Histone deacetylase 1 = Histone deacetylase 1 (Homo sapiens, UniProt Q13547); test: Inhibition of human N-terminal tagged human HDAC1 expressed in HEK293T/17 using Ac-Gly-Ala-[Ac-Lys]-AMC as substrate preincubated for 10 mins followed by substrate addition and measured after 15 mins by fluorescence assay
[14] = target: T2, Protein cereblon/Protein deacetylase HDAC6; test: Protac activity at CRBN/HDAC6 in human MM1S cells assessed as HDAC6 degradation at 10 to 100 nM measured after 6 hrs by Western blot analysis; format: cell-based
[15] = target: T2, Protein cereblon/Protein deacetylase HDAC6; test: Protac activity at CRBN/HDAC6 in human RS4:11 cells assessed as HDAC6 degradation up to 10 uM incubated for 6 hrs by Western blot analysis; format: cell-based
[16] = target: T4, Protein cereblon/Zinc finger protein Aiolos (Homo sapiens) (UniProt Q96SW2+Q9UKT9); test: Protac activity at CRBN/IKZF3 in human MM1S cells assessed as IKZF3 degradation at 100 nM measured after 6 hrs in presence of NAE inhibitor MLN 4924 by Western blot analysis; format: cell-based
Procedure, shortened: (§1)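 MM1S cells seeded at 1 × 10^6 per well overnight. Pretreated 1 h with pomalidomide, Next-A, MLN 4924 or DMSO, then given 100 nM degrader or DMSO for 6 h. Lysed in RIPA with protease inhibitors, 10−40 μg protein run on SDS-PAGE and transferred to PVDF. Blots probed for IKZF1/IKZF3, detected by ECL and quantified by densitometry.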

[17] = target: T1, Cereblon/Ikaros (Homo sapiens); test: Protac activity at CRBN/IKZF1 in human MM1S cells assessed as IKZF1 degradation at 100 nM measured after 6 hrs in presence of HDAC6 inhibitor Next-A by Western blot analysis; format: cell-based; procedure, shortened: as §1
MM1.S [18] = test: Antiproliferative activity against human MM1S cells assessed as reduction in cell viability at 1 uM measured after 72 hrs by resazurin dye based assay; format: functional
[19] = target: T3, Protein cereblon/Histone deacetylase 1 (Homo sapiens); test: Protac activity at CRBN/HDAC1 in human MM1S cells assessed as HDAC1 degradation at 100 nM measured after 6 hrs in presence of proteasome inhibitor bortezomib by Western blot analysis; format: cell-based
MM1.S [20] = test: Effect on HDAC1 mRNA expression in human MM1S cells at 100 nM measured after 6 hrs by SYBR green dye-based qRT-PCR analysis; format: functional, cell-based
Procedure, shortened: (§2)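 After treatment, MM1S cells washed twice with cold PBS. Total RNA extracted and normalized, then reverse-transcribed. 10 ng cDNA amplified with SYBR Green: 50 °C 2 min, 95 °C 2 min, then 40 cycles of 95 °C 1 s / 60 °C 30 s, followed by a melt curve. Expression calculated by the 2−ΔΔCt method.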

[21] = target: T2, Protein cereblon/Protein deacetylase HDAC6; test: Protac activity at CRBN/HDAC6 in human Jurkat cells assessed as HDAC6 degradation at 10 to 100 nM incubated for 6 hrs by Western blot analysis; format: cell-based
[22] = target: T4, Protein cereblon/Zinc finger protein Aiolos (Homo sapiens); test: Protac activity at CRBN/IKZF3 in human MM1S cells assessed as IKZF3 degradation at 100 nM measured after 4 hrs by Western blot analysis; format: cell-based
Procedure, shortened: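 Time course in MM1S cells (1 × 10^6 cells per well, seeded overnight) under 100 nM degrader. Whole-cell RIPA lysates analysed by 7.5−12% SDS-PAGE and PVDF immunoblot. Primary antibody at 4 °C overnight, HRP secondary 1 h, ECL detection with densitometry.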

MM1.S [23] = test: Effect on IKZF3 mRNA expression in human MM1S cells at 100 nM measured after 6 hrs by SYBR green dye-based qRT-PCR analysis; format: functional, cell-based; procedure, shortened: as §2
[24] = target: T2, Protein cereblon/Protein deacetylase HDAC6; test: Protac activity at CRBN/HDAC6 in human MM1S cells assessed as induction of alpha tubulin acetylation at 100 nM measured after 6 hrs in presence of proteasome inhibitor bortezomib by Western blot analysis; format: cell-based

T3 sequence (Q13547 whole entry, looked up): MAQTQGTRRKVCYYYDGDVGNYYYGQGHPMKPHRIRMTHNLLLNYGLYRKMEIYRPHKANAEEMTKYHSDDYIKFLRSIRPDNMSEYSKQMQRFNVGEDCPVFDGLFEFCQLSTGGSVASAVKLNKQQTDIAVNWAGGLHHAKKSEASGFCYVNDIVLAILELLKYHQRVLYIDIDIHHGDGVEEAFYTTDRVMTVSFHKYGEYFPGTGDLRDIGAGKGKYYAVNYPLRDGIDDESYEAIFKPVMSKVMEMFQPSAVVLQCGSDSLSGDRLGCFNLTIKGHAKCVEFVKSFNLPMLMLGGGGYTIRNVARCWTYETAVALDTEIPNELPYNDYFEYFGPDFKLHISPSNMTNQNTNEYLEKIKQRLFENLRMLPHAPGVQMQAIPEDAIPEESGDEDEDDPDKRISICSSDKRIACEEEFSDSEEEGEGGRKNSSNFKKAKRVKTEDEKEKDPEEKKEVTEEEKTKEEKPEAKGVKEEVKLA
T3 sequence (Q96SW2 whole entry, looked up): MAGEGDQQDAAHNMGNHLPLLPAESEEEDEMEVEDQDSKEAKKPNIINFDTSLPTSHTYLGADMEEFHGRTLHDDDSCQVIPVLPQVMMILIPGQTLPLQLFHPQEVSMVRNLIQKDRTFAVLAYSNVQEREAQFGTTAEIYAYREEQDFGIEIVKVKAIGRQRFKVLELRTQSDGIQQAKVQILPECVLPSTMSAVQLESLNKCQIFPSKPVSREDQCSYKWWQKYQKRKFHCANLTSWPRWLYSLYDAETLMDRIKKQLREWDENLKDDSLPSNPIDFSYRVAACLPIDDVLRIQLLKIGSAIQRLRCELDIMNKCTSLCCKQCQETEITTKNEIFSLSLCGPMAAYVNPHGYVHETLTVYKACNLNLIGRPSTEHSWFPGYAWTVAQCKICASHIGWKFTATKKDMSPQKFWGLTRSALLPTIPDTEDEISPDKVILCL
T2 sequence (Q96SW2 whole entry, looked up): as above
T2 sequence (Q9UBN7 whole entry, looked up): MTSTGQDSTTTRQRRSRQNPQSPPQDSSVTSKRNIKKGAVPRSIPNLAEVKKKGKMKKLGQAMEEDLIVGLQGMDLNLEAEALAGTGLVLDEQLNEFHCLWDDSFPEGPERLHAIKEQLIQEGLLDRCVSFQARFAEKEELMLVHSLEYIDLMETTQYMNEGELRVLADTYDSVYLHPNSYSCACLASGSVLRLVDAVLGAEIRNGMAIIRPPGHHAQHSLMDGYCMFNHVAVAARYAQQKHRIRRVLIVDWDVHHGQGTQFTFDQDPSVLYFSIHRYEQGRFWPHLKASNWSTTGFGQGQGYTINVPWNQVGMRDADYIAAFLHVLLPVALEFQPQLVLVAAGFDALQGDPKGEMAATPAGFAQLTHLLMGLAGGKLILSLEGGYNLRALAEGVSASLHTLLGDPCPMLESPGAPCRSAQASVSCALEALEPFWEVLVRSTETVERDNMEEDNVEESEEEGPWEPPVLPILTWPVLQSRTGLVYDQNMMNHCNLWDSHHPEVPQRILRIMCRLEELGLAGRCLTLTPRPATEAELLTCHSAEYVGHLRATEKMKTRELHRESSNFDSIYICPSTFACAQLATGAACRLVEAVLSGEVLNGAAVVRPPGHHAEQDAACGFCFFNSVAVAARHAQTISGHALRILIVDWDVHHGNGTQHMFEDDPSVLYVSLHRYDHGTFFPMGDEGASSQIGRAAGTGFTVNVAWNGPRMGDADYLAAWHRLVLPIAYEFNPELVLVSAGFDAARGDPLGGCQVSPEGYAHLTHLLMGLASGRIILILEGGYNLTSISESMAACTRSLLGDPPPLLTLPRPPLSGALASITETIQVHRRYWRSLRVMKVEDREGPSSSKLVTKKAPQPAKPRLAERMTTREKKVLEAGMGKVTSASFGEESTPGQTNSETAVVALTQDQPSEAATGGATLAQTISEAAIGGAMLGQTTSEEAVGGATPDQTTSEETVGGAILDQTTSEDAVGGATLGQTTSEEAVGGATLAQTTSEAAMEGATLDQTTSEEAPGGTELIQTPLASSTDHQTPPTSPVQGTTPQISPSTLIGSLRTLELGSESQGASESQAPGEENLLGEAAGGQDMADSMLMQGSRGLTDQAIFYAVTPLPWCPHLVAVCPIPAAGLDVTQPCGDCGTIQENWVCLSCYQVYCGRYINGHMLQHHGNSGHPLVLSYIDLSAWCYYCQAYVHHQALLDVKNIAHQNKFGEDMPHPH
T4 sequence (Q96SW2 whole entry, looked up): as the sequence (Q96SW2 whole entry, looked up) above
T4 sequence (Q9UKT9 whole entry, looked up): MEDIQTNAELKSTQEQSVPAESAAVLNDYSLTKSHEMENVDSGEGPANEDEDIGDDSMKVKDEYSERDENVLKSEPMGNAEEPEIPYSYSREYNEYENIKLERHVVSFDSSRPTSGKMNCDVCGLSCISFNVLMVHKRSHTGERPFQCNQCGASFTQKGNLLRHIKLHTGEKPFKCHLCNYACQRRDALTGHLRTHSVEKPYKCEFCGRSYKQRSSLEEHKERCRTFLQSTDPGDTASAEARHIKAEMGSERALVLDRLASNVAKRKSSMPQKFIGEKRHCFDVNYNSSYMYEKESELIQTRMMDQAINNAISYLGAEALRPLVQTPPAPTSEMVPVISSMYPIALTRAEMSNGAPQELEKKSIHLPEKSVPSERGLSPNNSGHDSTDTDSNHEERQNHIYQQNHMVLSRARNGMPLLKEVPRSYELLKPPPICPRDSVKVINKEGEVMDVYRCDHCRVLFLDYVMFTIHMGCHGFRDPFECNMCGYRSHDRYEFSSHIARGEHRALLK
Protein cereblon/Histone deacetylase 4 (Homo sapiens), sequence (P56524 whole entry, looked up): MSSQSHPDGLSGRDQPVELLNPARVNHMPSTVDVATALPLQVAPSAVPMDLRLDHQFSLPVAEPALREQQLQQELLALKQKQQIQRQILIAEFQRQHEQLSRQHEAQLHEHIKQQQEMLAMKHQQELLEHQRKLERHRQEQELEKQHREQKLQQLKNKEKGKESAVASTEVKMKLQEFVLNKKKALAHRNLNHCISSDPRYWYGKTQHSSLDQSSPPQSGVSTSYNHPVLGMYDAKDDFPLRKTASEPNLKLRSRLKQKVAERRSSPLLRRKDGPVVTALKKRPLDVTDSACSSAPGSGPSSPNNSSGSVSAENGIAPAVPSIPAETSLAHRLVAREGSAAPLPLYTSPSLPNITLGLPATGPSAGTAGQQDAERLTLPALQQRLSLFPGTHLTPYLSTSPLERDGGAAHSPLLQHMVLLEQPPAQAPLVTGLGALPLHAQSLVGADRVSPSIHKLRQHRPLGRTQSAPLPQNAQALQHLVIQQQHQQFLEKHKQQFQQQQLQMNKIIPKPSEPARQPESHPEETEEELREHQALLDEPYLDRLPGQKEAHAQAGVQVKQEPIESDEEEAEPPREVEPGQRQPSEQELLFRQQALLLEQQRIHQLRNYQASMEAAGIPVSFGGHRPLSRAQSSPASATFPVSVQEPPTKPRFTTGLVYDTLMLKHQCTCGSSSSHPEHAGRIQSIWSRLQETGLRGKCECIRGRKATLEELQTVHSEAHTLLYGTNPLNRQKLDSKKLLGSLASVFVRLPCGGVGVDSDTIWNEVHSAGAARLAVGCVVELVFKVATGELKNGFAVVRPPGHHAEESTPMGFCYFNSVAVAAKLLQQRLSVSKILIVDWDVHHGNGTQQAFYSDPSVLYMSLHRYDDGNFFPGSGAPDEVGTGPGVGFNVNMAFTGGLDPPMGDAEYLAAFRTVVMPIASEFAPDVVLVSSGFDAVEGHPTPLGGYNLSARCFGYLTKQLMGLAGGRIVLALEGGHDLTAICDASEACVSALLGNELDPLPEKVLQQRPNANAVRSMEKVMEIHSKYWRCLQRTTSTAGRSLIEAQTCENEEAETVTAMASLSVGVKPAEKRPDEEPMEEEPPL
Protein cereblon/Histone deacetylase 4 (Homo sapiens), sequence (Q96SW2 whole entry, looked up): as the sequence (Q96SW2 whole entry, looked up) above
Histone deacetylase 5, sequence (Q9UQL6 whole entry): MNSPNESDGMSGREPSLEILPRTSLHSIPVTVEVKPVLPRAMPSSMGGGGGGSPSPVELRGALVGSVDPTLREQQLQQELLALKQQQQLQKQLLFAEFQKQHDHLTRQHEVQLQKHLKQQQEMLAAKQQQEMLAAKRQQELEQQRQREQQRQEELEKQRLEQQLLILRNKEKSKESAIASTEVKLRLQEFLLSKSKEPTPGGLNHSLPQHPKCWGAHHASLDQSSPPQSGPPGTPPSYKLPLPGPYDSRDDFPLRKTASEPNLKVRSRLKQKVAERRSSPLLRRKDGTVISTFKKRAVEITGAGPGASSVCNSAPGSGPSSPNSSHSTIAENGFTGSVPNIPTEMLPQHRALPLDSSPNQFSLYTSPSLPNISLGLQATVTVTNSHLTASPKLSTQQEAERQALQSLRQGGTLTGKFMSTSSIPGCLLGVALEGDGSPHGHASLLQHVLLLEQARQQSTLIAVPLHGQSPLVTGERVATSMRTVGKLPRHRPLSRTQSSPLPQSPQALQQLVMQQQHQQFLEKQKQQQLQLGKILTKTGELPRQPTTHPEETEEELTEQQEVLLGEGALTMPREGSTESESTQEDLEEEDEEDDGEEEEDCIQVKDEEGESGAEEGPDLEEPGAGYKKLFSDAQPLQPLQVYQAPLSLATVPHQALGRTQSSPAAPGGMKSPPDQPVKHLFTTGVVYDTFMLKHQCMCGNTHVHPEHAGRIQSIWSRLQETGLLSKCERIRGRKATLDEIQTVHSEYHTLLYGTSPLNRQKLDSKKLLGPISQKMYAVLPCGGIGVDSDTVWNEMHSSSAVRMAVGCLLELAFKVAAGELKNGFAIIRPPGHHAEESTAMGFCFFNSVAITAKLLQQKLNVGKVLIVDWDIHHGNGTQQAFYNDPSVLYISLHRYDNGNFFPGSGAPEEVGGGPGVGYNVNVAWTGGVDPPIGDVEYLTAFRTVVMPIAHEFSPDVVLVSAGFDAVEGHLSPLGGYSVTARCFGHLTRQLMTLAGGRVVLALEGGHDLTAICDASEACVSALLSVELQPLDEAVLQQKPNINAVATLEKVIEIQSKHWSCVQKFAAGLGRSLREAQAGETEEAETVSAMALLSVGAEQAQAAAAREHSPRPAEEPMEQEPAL
Histone deacetylase 1, sequence (Q13547 whole entry): as the sequence (Q13547 whole entry, looked up) above

`CCCCN(Cc1ccc(C(=O)NO)cc1)C(=O)Nc1ccc(OCCCCCn2cc(CNc3cccc4c3C(=O)N(C3CCC(=O)NC3=O)C4=O)nn2)cc1` (stereo unspecified) was tested, and the Imax (MM1.S [1]) was 63.1%, the Activity [2] was “Dose-dependent effect” and the Activity [3] was “inactive”. The Activity [4] was “Active”, the Activity [5] was “inactive” and the Activity [6] was “inactive”. The Activity [7] was “Dose-dependent effect”, the Activity [8] was “Dose-dependent effect” and the Activity [9] was “Active”. The Activity [10] was “inactive”, the Activity [11] was “inactive” and the IC50 (Histone deacetylase 5) was 0.3 to 30 µM. For the same compound, the Activity [12] was “inactive”, the Activity [13] was “Active” and the IC50 (Histone deacetylase 1) was 0.3 to 30 µM. For the same compound, the Activity [14] was “Active”, the Activity [15] was “Active” and the Activity [16] was “inactive”. The Activity [17] was “Active”, the Activity (MM1.S [18]) was “Active” and the Activity [19] was “inactive”. The Activity (MM1.S [20]) was “Active”, the Activity [21] was “Active” and the Activity [22] was “Active”. The Activity (MM1.S [23]) was “Active” and the Activity [24] was “inactive”.
